In assay [1] the test system is Rattus norvegicus. As to the kind of experiment: DA2 antagonist activity was tested by the duration of onset of action of cardiovascular response at 1000 ug/kg; Insufficient sample for statistical treatment. Format: functional, Heart.
Assay [2] has as its system Rattus norvegicus. As to the kind of experiment: DA2 antagonist activity was tested by its ability to decrease the heart rate in anesthetized rat at 1000 ug/kg. Type of assay: functional. The procedure, abridged:
(§1)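 Urethane-anaesthetised (900 mg/kg ip) Sprague-Dawley rats received iv cumulative doses via the femoral vein, at 0.48 log10 steps once responses had been stable ≥5 min. Heart rate came from a cardiotachometer triggered by the femoral arterial pulse, as decrease in beats/min. n = 3 rats per compound; mean ± SD.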

Assay [3] deals with Rattus norvegicus. The assay is described as follows: DA2 antagonist activity was tested by its ability to decrease the heart rate in anesthetized rat at 30 ug/kg. Format: functional. The procedure, abridged: as §1
The test system of assay [4] is Rattus norvegicus. As to the kind of experiment: DA2 antagonist activity was tested by its ability to decrease the heart rate in anesthetized rat at 10 ug/kg. Format: functional. The procedure, abridged: as §1
Assay [5] relates to Rattus norvegicus. As to the kind of experiment: DA2 antagonist activity was tested by the duration of onset of action of cardiovascular response at 10 ug/kg. Format: functional, Heart. The procedure, abridged:
(§2)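 In anaesthetised Sprague-Dawley rats (urethane 900 mg/kg ip), cumulative iv doses at 0.48 log10 intervals were given via the femoral vein after ≥5 min of stable responses. Duration of hypotension and bradycardia (min) was taken from femoral arterial pressure and pulse-triggered heart rate recordings. Three rats per compound; mean ± SD.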

For assay [6], the system named is Rattus norvegicus. The assay is described as follows: DA2 antagonist activity was tested by its ability to decrease the heart rate in anesthetized rat at 100 ug/kg. Format: functional. The procedure, abridged:
as §1

Assay [7] deals with Rattus norvegicus. As to the kind of experiment: DA2 antagonist activity was tested by its ability to decrease the arterial pressure in anesthetized rat at 30 ug/kg. Type of assay: functional, Artery. The procedure, abridged: (§3)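 Sprague-Dawley rats under urethane anaesthesia (900 mg/kg ip), with a femoral vein cannula for drug. Compound given iv as cumulative doses spaced 0.48 log10 units apart, each after responses had been stable ≥5 min. Mean arterial pressure was recorded from the femoral artery via a transducer, as decrease in mmHg. Three rats per compound; mean ± SD.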

The subject of assay [8] is Rattus norvegicus. The assay is described as follows: DA2 antagonist activity was tested by the duration of onset of action of cardiovascular response at 30 ug/kg. Format: functional, Heart. The procedure, abridged:
as §2

Assay [9] deals with Rattus norvegicus. The assay is described as follows: DA2 antagonist activity was tested by the duration of onset of action of cardiovascular response at 100 ug/kg. Format: functional, Heart. The procedure, abridged: as §2
Assay [10] deals with Rattus norvegicus. The assay is described as follows: DA2 antagonist activity was tested by its ability to decrease the arterial pressure in anesthetized rat at 100 ug/kg. Format: functional, Artery. The procedure, abridged:
as §3

In assay [11] the test system is Rattus norvegicus. The assay is described as follows: DA2 antagonist activity was tested by its ability to decrease the arterial pressure in anesthetized rat at 10 ug/kg. Type of assay: functional, Artery. The procedure, abridged:
as §3

In assay [12] the test system is Rattus norvegicus. The assay is described as follows: DA2 antagonist activity was tested by its ability to decrease the heart rate in anesthetized rat at 3000 ug/kg. Format: functional. The procedure, abridged: as §1
For assay [13], the system named is Rattus norvegicus. As to the kind of experiment: DA2 antagonist activity was tested by its ability to decrease the arterial pressure in anesthetized rat at 300 ug/kg. Type of assay: functional, Artery. The procedure, abridged:
as §3

Assay [14] has as its system Rattus norvegicus. As to the kind of experiment: DA2 antagonist activity was tested by the duration of onset of action of cardiovascular response at 3000 ug/kg. Format: functional, Heart. The procedure, abridged:
as §2

The subject of assay [15] is Rattus norvegicus. The assay is described as follows: DA2 antagonist activity was tested by its ability to decrease the heart rate in anesthetized rat at 300 ug/kg. Format: functional. The procedure, abridged:
as §1

Assay [16] relates to Rattus norvegicus. As to the kind of experiment: DA2 antagonist activity was tested by the duration of onset of action of cardiovascular response at 1000 ug/kg. Format: functional, Heart. The procedure, abridged:
as §2

Assay [17] relates to Rattus norvegicus. As to the kind of experiment: DA2 antagonist activity was tested by the duration of onset of action of cardiovascular response at 300 ug/kg. Type of assay: functional, Heart. The procedure, abridged: as §2
Assay [18] concerns Rattus norvegicus. As to the kind of experiment: DA2 antagonist activity was tested by its ability to decrease the arterial pressure in anesthetized rat at […] ug/kg. Format: functional, Artery. The procedure, abridged:
as §3

The subject of assay [19] is Rattus norvegicus. The assay is described as follows: DA2 antagonist activity was tested by its ability to decrease the arterial pressure in anesthetized rat at 3000 ug/kg. Type of assay: functional, Artery. The procedure, abridged: as §3
In assay [20] the test system is Rattus norvegicus. As to the kind of experiment: DA2 antagonist activity was tested by its to decrease the heart rate in anesthetized rat at 1000 ug/kg. Type of assay: functional. The procedure, abridged:
as §1

Assay [21] deals with Rattus norvegicus. As to the kind of experiment: DA2 antagonist activity was tested by its to decrease the heart rate in anesthetized rat at 300 ug/kg. Type of assay: functional. The procedure, abridged: as §1
Assay [22] relates to Rattus norvegicus. The assay is described as follows: DA2 antagonist activity was tested by its to decrease the heart rate in anesthetized rat at 3000 ug/kg. Type of assay: functional. The procedure, abridged:
as §1

As for `CCCN1CCCC(c2cc(OC)ccc2OC)C1` (single isomer, unassigned; (+)), in the assay on Rattus norvegicus [1], the Duration of action amounted to 18 min. For the same molecule, the “Decrease in heart rate” value in the assay with Rattus norvegicus [2] is on record as 30 beats min-1.

For `CCCN1CCC[C@H](c2cccc(O)c2)C1`, the “Decrease in heart rate” value in the assay on Rattus norvegicus [3] is recorded as 37 beats min-1; in the assay on Rattus norvegicus [4] it was 13 beats min-1; in the assay with Rattus norvegicus [6], 44 beats min-1. For the same molecule, the values for the Duration of action with Rattus norvegicus [5], in the assay on Rattus norvegicus [8] and in the assay with Rattus norvegicus [9] were 6 min, 10 min and 14 min, respectively. Also, the Decrease in pressure is 16 mmHg with Rattus norvegicus [7], 23 mmHg in the assay on Rattus norvegicus [10] and 5 mmHg with Rattus norvegicus [11].

In the case of `CCCN1CCCC(c2cc(OC)ccc2OC)C1` (single isomer, unassigned; (-)), the “Decrease in heart rate” value in the assay with Rattus norvegicus [12] is 45 beats min-1; in the assay on Rattus norvegicus [15] it was 10 beats min-1; with Rattus norvegicus [2] it was 40 beats min-1. The Decrease in pressure in the assay on Rattus norvegicus [13] is 15 mmHg; in the assay on Rattus norvegicus [18], 27 mmHg. Besides, the Duration of action with Rattus norvegicus [14] amounted to 10 min; with Rattus norvegicus [16] it was 5 min; in the assay with Rattus norvegicus [17] it was 2 min.

Take `CCCN1CCCC(c2cc(OC)ccc2OC)C1` (racemic): the Decrease in pressure was 10 mmHg with Rattus norvegicus [13] and 23 mmHg in the assay on Rattus norvegicus [19]. Further, the Duration of action in the assay on Rattus norvegicus [14] is listed as 13 min; in the assay on Rattus norvegicus [16], 8 min; in the assay on Rattus norvegicus [17] it was 5 min. In addition, the “Decrease in heart rate” value in the assay with Rattus norvegicus [20] is 35 beats min-1; in the assay on Rattus norvegicus [21] it was 17 beats min-1; in the assay on Rattus norvegicus [22], 45 beats min-1.
